The text below walks through data of ChEMBL document CHEMBL1681688, “Design and evaluation of a 2-(2,3,6-trifluorophenyl)acetamide derivative as an agonist of the GPR119 receptor” (Bioorg Med Chem Lett, 2011).

Data set [1] addresses T1, Glucose-dependent insulinotropic receptor (Homo sapiens) (UniProt Q8TDV5).
T1 sequence (whole entry): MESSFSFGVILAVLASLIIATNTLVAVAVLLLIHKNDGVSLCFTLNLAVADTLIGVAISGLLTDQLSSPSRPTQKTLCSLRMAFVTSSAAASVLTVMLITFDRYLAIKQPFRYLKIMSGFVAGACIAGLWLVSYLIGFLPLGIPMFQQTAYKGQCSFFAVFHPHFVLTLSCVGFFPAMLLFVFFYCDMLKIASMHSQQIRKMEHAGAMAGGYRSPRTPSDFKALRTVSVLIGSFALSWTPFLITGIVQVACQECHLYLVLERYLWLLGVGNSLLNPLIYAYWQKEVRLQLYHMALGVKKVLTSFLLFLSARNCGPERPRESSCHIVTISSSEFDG
Description: Intrinsic activity against human GPR119 receptor expressed in HEK293 cells assessed as beta-lactamase production by cAMP response element assay. It is filed as functional, cell-based. The method, boiled down: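 Human recombinant cell-based cAMP functional assay, read as intrinsic activity. The number of runs varies by compound, with SD reported where n >2.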

Data set [2] concerns the target T2, Glucose-dependent insulinotropic receptor (Homo sapiens, UniProt Q8TDV5).
T2 sequence (Q8TDV5 whole entry): T1 sequence (whole entry)
The data set is described as follows: Agonist activity against human GPR119 receptor expressed in HEK293 cells assessed as beta-lactamase production by cAMP response element assay. It is filed as functional, cell-based.

Data set [3] is described as follows: Intrinsic clearance in human liver microsomes. It is filed as ADME, Microsome. A general note: Liver microsomes are vesicles of endoplasmic reticulum, rich in cytochrome P450 enzymes.
Data set [4] is described as follows: Lipophilicity, log D of the compound. The format is physicochemical. The settings on record: octanol/water.

Consider `C[C@H](CNC(=O)Cc1c(F)ccc(F)c1F)C1CCN(C(=O)OC2(C)CC2)CC1`, for which the Intrinsic activity in data set [1] is 124%. The EC50 in data set [2] amounted to 44 nM. This molecule had an intrinsic metabolic clearance (CLint scaled) in data set [3] of more than 300 mL/min/kg. For the same molecule, the logD in data set [4] came to 3.9.
`CC(CNC(=O)Cc1cccc(F)c1F)C1CCN(C(=O)OC(C)(C)C)CC1` (stereo not drawn): in data set [1], the Intrinsic activity came out at 107%. Further, the EC50 in data set [2] was 75 nM. In addition, in data set [3], the CLint scaled is more than 300 mL/min/kg.
As for `C[C@@H](CNC(=O)Cc1c(F)ccc(F)c1F)C1CCN(C(=O)OC2(C)CC2)CC1`, the Intrinsic activity in data set [1] was 97%. The EC50 in data set [2] came out at 236 nM. The same molecule returned an intrinsic clearance (CLint scaled) in data set [3] of 187 mL/min/kg. Also, in data set [4], the logD amounted to 3.9.
On to `CC(CNC(=O)Cc1ccccc1)C1CCN(C(=O)OC(C)(C)C)CC1` (stereo not drawn), for which the Intrinsic activity in data set [1] came out at 100%. Besides, the concentration for a half-maximal effect (EC50) in data set [2] is 5980 nM. Also, the CLint scaled in data set [3] was 247 mL/min/kg.
With `CC(CNC(=O)Cc1cccc(F)c1)C1CCN(C(=O)OC(C)(C)C)CC1` (stereo not drawn), the Intrinsic activity in data set [1] stood at 102%. Further, in data set [2], the concentration for a half-maximal effect (EC50) turned out to be 340 nM. In data set [3], this molecule returned an intrinsic metabolic clearance (CLint scaled) of more than 300 mL/min/kg.
For `CC(CNC(=O)Cc1c(F)ccc(F)c1F)C1CCN(C(=O)OC(C)(C)C)CC1` (stereo not drawn) the same measures were 87%, 13 nM and 230 mL/min/kg.
As for `CC1(OC(=O)N2CCC([C@H](F)CNC(=O)Cc3c(F)ccc(F)c3F)CC2)CC1`, the Intrinsic activity in data set [1] was 107%. Besides, the EC50 in data set [2] turned out to be 80 nM. Besides, the intrinsic clearance (CLint scaled) in data set [3] came out at 42.4 mL/min/kg. The log distribution coefficient (logD) in data set [4] amounted to 3.4.
For the molecule `CC1(OC(=O)N2CCC([C@@H](F)CNC(=O)Cc3c(F)ccc(F)c3F)CC2)CC1`, the Intrinsic activity in data set [1] is 100%. For the same molecule, in data set [2], the EC50 was 1380 nM. The molecule also registered a CLint scaled in data set [3] of 63.8 mL/min/kg. The logD in data set [4] was 3.4.
`CC(CNC(=O)Cc1cc(F)ccc1F)C1CCN(C(=O)OC(C)(C)C)CC1` (stereo not drawn): the Intrinsic activity in data set [1] is 104%. Also, in data set [2], the concentration for a half-maximal effect (EC50) is 78 nM. This molecule registered a CLint scaled in data set [3] of more than 300 mL/min/kg.
`CC(C)OC(=O)N1CCC(C(C)CNC(=O)Cc2c(F)ccc(F)c2F)CC1` (stereo not drawn): the Intrinsic activity in data set [1] was found to be 88%. In data set [2], the concentration giving a half-maximal response (EC50) came to 32 nM. In data set [3], the CLint scaled worked out at 205 mL/min/kg. For the same molecule, the logD in data set [4] amounted to 4.
Regarding `CC(CNC(=O)Cc1ccccc1F)C1CCN(C(=O)OC(C)(C)C)CC1` (stereo not drawn), the Intrinsic activity in data set [1] amounted to 97%. The EC50 in data set [2] worked out at 808 nM. In data set [3], this molecule showed a CLint scaled of more than 300 mL/min/kg.
For the molecule `CC1(OC(=O)N2CCC(CCNC(=O)Cc3c(F)ccc(F)c3F)CC2)CC1`, the Intrinsic activity in data set [1] amounted to 111%. Also, the EC50 in data set [2] worked out at 868 nM. Also, the logD in data set [4] was determined as 3.5.
Turning to `CC(CNC(=O)Cc1ccc(-n2cnnn2)cc1)C1CCN(C(=O)OC(C)(C)C)CC1` (stereo not drawn), the Intrinsic activity in data set [1] came out at 72%. The EC50 in data set [2] worked out at 267 nM. In addition, the CLint scaled in data set [3] is more than 270 mL/min/kg.
Regarding `CC(CNC(=O)Cc1ccc(S(C)(=O)=O)cc1)C1CCN(C(=O)OC(C)(C)C)CC1` (stereo not drawn), in data set [1], the Intrinsic activity was determined as 47%. Further, in data set [2], the 50% effective concentration (EC50) worked out at 884 nM. In data set [3], the CLint scaled was 136 mL/min/kg.
Consider `CC(CNC(=O)Cc1c(F)cccc1F)C1CCN(C(=O)OC(C)(C)C)CC1` (stereo not drawn), for which the Intrinsic activity in data set [1] worked out at 101%. Moreover, the 50% effective concentration (EC50) in data set [2] amounted to 120 nM. The logD in data set [4] was found to be 3.9.
On to `CC(C)OC(=O)N1CCC(CCNC(=O)Cc2c(F)ccc(F)c2F)CC1`, for which, in data set [1], the Intrinsic activity came to 68%. Moreover, the EC50 in data set [2] amounted to 409 nM. The molecule also gave a logD in data set [4] of 3.4.

The term EC50 denotes the concentration that produces a half-maximal response. As usually defined, the CLint scaled is the rate of metabolic loss divided by the concentration. A high value points to faster metabolism. The term logD denotes lipophilicity at a set pH, counting ionised and neutral species.
